≈ marks a conversion by molar mass, not a printed value. Calls of active or inactive are those of the source. No cut-off for these calls is given here.
What was measured:
Proteus mirabilis [1] = assay: In vitro minimum inhibitory concentration against Proteus mirabilis; type: functional; conditions: Proteus mirabilis; read-out: MIC
Outline: (§1)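 Compounds were dissolved in water, or in water with the minimum DMSO needed to keep them in solution, and tested by an established dilution method. A ">" prefix means the DMSO solvent blank was inhibitory at that level.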

Staphylococcus aureus [2] = assay: In vitro minimum inhibitory concentration against Staphylococcus aureus; type: functional; conditions: Staphylococcus aureus; read-out: MIC; outline: as §1
Staphylococcus aureus [3] = assay: Minimum inhibitory dilution of medicated rat urine tested in vitro for antibacterial activity against Staphylococcus aureus; Equal to 1:2; type: functional
Proteus mirabilis [4] = assay: Minimum inhibitory dilution of medicated rat urine tested in vitro for antibacterial activity against Proteus mirabilis; Less than 1:2; type: functional
Proteus mirabilis [5] = assay: Minimum inhibitory dilution of medicated rat urine tested in vitro for antibacterial activity against Proteus mirabilis; Equal to 1:8; type: functional
Staphylococcus aureus [6] = assay: Minimum inhibitory dilution of medicated rat urine tested in vitro for antibacterial activity against Staphylococcus aureus; Equal to 1:16; type: functional
Staphylococcus aureus [7] = assay: Minimum inhibitory dilution of medicated rat urine tested in vitro for antibacterial activity against Staphylococcus aureus; Less than 1:2; type: functional
Staphylococcus aureus [8] = assay: Minimum inhibitory dilution of medicated rat urine tested in vitro for antibacterial activity against Staphylococcus aureus; Equal to 1:128; type: functional
Proteus mirabilis [9] = assay: Minimum inhibitory dilution of medicated rat urine tested in vitro for antibacterial activity against Proteus mirabilis; Equal to 1:192; type: functional
Mus musculus [10] = assay: Antitubercular activity (25 mg/kg) in the 31-day murine mice model; NA=Not active; type: functional, organism-based
Outline: (§2)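 Female Swiss mice (14–16 g), 10 per treated group and 20 infected controls, were infected i.v. with 0.1 mL of a 2 mg/mL M. tuberculosis H37Rv suspension. Oral dosing was in 0.5 mL 1.0% gum tragacanth, starting day 3 post-infection, twice daily, 5 days/week for 4 weeks. Percent survival was recorded at day 31; active meant survival consistently >80%.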

Mus musculus [11] = assay: Antitubercular activity (6.25 mg/kg) in the 31-day murine mice model; NA=Not active; type: functional, organism-based; outline: as §2
Mus musculus [12] = assay: Antitubercular activity (50 mg/kg) in the 31-day murine mice model; NA=Not active; type: functional, organism-based; outline: as §2
Mus musculus [13] = assay: Antitubercular activity (12.5 mg/kg) in the 31-day murine mice model; NA=Not active; type: functional, organism-based; outline: as §2
Staphylococcus aureus [14] = assay: Minimum inhibitory dilution of medicated rat urine tested in vitro for antibacterial activity against Staphylococcus aureus; Equal to 1:4; type: functional
Mus musculus [15] = assay: Antitubercular activity (3.1 mg/kg) in the 31-day murine mice model; NA=Not active; type: functional, organism-based; outline: as §2
Mus musculus [16] = assay: Antitubercular activity (100 mg/kg) in the 31-day murine mice model; NA=Not active; type: functional, organism-based; outline: as §2
Staphylococcus aureus [17] = assay: Minimum inhibitory dilution of medicated rat urine tested in vitro for antibacterial activity against Staphylococcus aureus; Equal to 1:64; type: functional
Mus musculus [18] = assay: Antitubercular activity (6.25 mg/kg) in the 31-day murine mice model; type: functional; outline: as §2
Proteus mirabilis [19] = assay: Minimum inhibitory dilution of medicated rat urine tested in vitro for antibacterial activity against Proteus mirabilis; Equals to 1:16; type: functional
Mus musculus [20] = assay: Antitubercular activity (12.5 mg/kg) in the 31-day murine mice model; type: functional; outline: as §2
Mus musculus [21] = assay: Antitubercular activity (3.1 mg/kg) in the 31-day murine mice model; type: functional; outline: as §2
Staphylococcus aureus [22] = assay: Minimum inhibitory dilution of medicated rat urine tested in vitro for antibacterial activity against Staphylococcus aureus; Equal to 1:32; type: functional
Mus musculus [23] = assay: Antitubercular activity (25 mg/kg) in the 31-day murine model; type: functional; outline: as §2
Mus musculus [24] = assay: Antitubercular activity (50 mg/kg) in the 31-day murine model; type: functional; outline: as §2
Mus musculus [25] = assay: Antitubercular activity (100 mg/kg) in the 31-day murine model; type: functional; outline: as §2
Mus musculus [26] = assay: Antitubercular activity (12.5 mg/kg) in the 31-day murine model; type: functional; outline: as §2
Mus musculus [27] = assay: Antitubercular activity (50 mg/kg) in the 31-day murine mice model; type: functional; outline: as §2
Mus musculus [28] = assay: Antitubercular activity (25 mg/kg) in the 31-day murine mice model; type: functional; outline: as §2
Mus musculus [29] = assay: Antitubercular activity (100 mg/kg) in the 31-day murine mice model; type: functional; outline: as §2
Staphylococcus aureus [30] = assay: Minimum inhibitory dilution of medicated rat urine tested in vitro for antibacterial activity against Staphylococcus aureus; Equal to 1:8; type: functional
Proteus mirabilis [31] = assay: Minimum inhibitory dilution of medicated rat urine tested in vitro for antibacterial activity against Proteus mirabilis; Equal to 1:16; type: functional
Proteus mirabilis [32] = assay: Minimum inhibitory dilution of medicated rat urine tested in vitro for antibacterial activity against Proteus mirabilis; Equal to 1:4; type: functional

Row | Structure (SMILES) | MIC (Proteus mirabilis [1]) | MIC (Staphylococcus aureus [2]) | MID (Proteus mirabilis [4]) | MID (Staphylococcus aureus [7]) | also measured
1 | Cc1ccc(C)n1N=C1C=CC(=O)C=C1 | 62.5 µg/mL (≈ 312 µM) | ≤ 7.8 µg/mL | <0.5 | – | MID (Staphylococcus aureus [3]): 0.5
2 | O=C(O)c1cccn1Nc1ccc(O)cc1 | 500 µg/mL (≈ 2290 µM) | 500 µg/mL (≈ 2290 µM) | – | – | MID (Proteus mirabilis [5]): 0.125; MID (Staphylococcus aureus [6]): 0.0625
3 | [N-]=[N+]=NC1=CC(=O)C=C/C1=N/n1cccc1 | > 250 µg/mL | 125 µg/mL (≈ 586 µM) | <0.5 | <0.5 | –
4 | c1ccc(Nn2cccc2)cc1 | > 125 µg/mL | 250 µg/mL (≈ 1580 µM) | – | – | MID (Staphylococcus aureus [8]): 0.00781; MID (Proteus mirabilis [9]): 0.005208
5 | Cc1ccc(C(=O)Oc2ccc(Nn3cccc3)cc2)cc1 | > 250 µg/mL | > 250 µg/mL | < 0.5 | – | Survival (Mus musculus [10]): inactive; Survival (Mus musculus [11]): inactive; Survival (Mus musculus [12]): inactive; Survival (Mus musculus [13]): inactive; MID (Staphylococcus aureus [14]): 0.25; Survival (Mus musculus [15]): inactive; Survival (Mus musculus [16]): inactive
6 | Oc1ccc(Nn2cccc2)cc1 | 31.3 µg/mL (≈ 180 µM) | ≤ 7.8 µg/mL | – | – | MID (Staphylococcus aureus [17]): 0.01562; Survival (Mus musculus [18]): 100%; MID (Proteus mirabilis [19]): 0.0625; Survival (Mus musculus [20]): 100%; Survival (Mus musculus [21]): 0%
7 | O=C1CN(/N=C/c2ccc([N+](=O)[O-])o2)C(=O)N1 [NITROFURANTOIN] | > 62.5 µg/mL | 15.6 µg/mL (≈ 65.5 µM) | – | – | MID (Staphylococcus aureus [22]): 0.03125
8 | NNC(=O)c1ccncc1 [ISONIAZID] | – | – | – | – | Survival (Mus musculus [18]): 100%; Survival (Mus musculus [20]): 100%; Survival (Mus musculus [21]): 100%
9 | CC[C@@H](CO)NCCN[C@@H](CC)CO [ETHAMBUTOL] | – | – | – | – | Survival (Mus musculus [23]): 30%; Survival (Mus musculus [24]): 90%; Survival (Mus musculus [25]): 100%; Survival (Mus musculus [26]): 0%
10 | CN(C)C1=CC(=O)C=C/C1=N/n1cccc1 | > 125 µg/mL | 62.5 µg/mL (≈ 290 µM) | <0.5 | <0.5 | –
11 | c1ccn(Nc2ccc(Nn3cccc3)cc2)c1 | > 250 µg/mL | 125 µg/mL (≈ 525 µM) | <0.5 | <0.5 | Survival (Mus musculus [27]): 0%; Survival (Mus musculus [18]): 0%; Survival (Mus musculus [28]): 40%; Survival (Mus musculus [29]): 0%; Survival (Mus musculus [20]): 0%
12 | Oc1ccc(Nn2cccc2)cc1O | 62.5 µg/mL (≈ 329 µM) | ≤ 7.8 µg/mL | <0.5 | – | MID (Staphylococcus aureus [30]): 0.125
13 | O=C1C=C/C(=N/n2cccc2)C(Cl)=C1 | > 125 µg/mL | 31.3 µg/mL (≈ 151 µM) | <0.5 | <0.5 | –
14 | CC(C)(C)C1=CC(=Nn2cccc2)C=C(C(C)(C)C)C1=O | > 62.5 µg/mL | > 62.5 µg/mL | <0.5 | <0.5 | –
15 | COc1ccc(Nn2cccc2)cc1 | > 125 µg/mL | > 125 µg/mL | – | – | MID (Staphylococcus aureus [22]): 0.03125; MID (Proteus mirabilis [31]): 0.0625
16 | O=C1C=CC(=Nn2cccc2)C=C1 | 62.5 µg/mL (≈ 363 µM) | ≤ 7.8 µg/mL | – | – | Survival (Mus musculus [27]): 100%; Survival (Mus musculus [18]): 100%; Survival (Mus musculus [28]): 100%; MID (Staphylococcus aureus [22]): 0.03125; MID (Proteus mirabilis [32]): 0.25; Survival (Mus musculus [20]): 100%; Survival (Mus musculus [21]): 0%
17 | CC(=O)Oc1ccc(Nn2cccc2)cc1 | > 62.5 µg/mL | > 62.5 µg/mL | <0.5 | – | MID (Staphylococcus aureus [6]): 0.0625
18 | Oc1ccccc1Nn1cccc1 | 15.6 µg/mL (≈ 89.6 µM) | ≤ 7.8 µg/mL | <0.5 | <0.5 | –

— ChEMBL document CHEMBL1121743, “Synthesis and antibacterial activity of 1-(arylamino)-1H-pyrroles and 4-(1H-pyrrol-1-ylimino)-2,5-cyclohexadienes” (1981)
